Source: ChEMBL document CHEMBL4428051, “Preclinical Activity of New [1,2]Oxazolo[5,4-e]isoindole Derivatives in Diffuse Malignant Peritoneal Mesothelioma” (J Med Chem, 2016)
Calls of active or inactive are those of the source. The calls are words filed in the database; no cut-off is given here.

Experiments:
Homo sapiens [1] = organism: Homo sapiens; assay: Cell cycle arrest in human STO cells assessed as decrease in cell levels at G1 phase at IC50 after 48 to 72 hrs by propidium iodide staining-based flow cytometric method; type: functional
Outline: (§1)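 Cells exposed to drug or 1% (v/v) DMSO control for 48 and 72 h. Adherent and floating cells fixed in 70% EtOH, then stained 30 min at 4 °C with propidium iodide 50 μg/mL, RNase and 0.05% Nonidet-P40 in PBS. Flow cytometry read ≥30000 events; G1, S and G2/M percentages fitted with the Modfit model; mean of three independent experiments.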

Homo sapiens [2] = organism: Homo sapiens; assay: Cell cycle arrest in human STO cells assessed as accumulation at G2/M phase at IC50 after 48 to 72 hrs by propidium iodide staining-based flow cytometric method; type: functional; outline: as §1
Homo sapiens [3] = organism: Homo sapiens; assay: Cell cycle arrest in human STO cells assessed as decrease in cell levels at S phase at IC50 after 48 to 72 hrs by propidium iodide staining-based flow cytometric method; type: functional; outline: as §1
Homo sapiens [4] = organism: Homo sapiens; assay: Cell cycle arrest in human MP4 cells assessed as decrease in cell levels at S phase at IC50 after 48 to 72 hrs by propidium iodide staining-based flow cytometric method; type: functional; outline: as §1
[5] = Cell cycle arrest in human STO cells assessed as mitotic cells at 1 nM after 72 hrs by MPM2 staining-based fluorescence microscopic analysis relative to control; type: functional
Homo sapiens [6] = organism: Homo sapiens; assay: Cell cycle arrest in human MP4 cells assessed as decrease in cell levels at G1 phase at IC50 after 48 to 72 hrs by propidium iodide staining-based flow cytometric method; type: functional; outline: as §1
Tubulin (Sus scrofa) [7] = biological target: T1, Tubulin (Sus scrofa) (UniProt P02554+P02550); assay: Induction of GTP-induced porcine tubulin polymerization at 10 uM measured every minute up to 60 mins relative to control; type: protein assay
T1 sequence (P02550 whole entry, looked up): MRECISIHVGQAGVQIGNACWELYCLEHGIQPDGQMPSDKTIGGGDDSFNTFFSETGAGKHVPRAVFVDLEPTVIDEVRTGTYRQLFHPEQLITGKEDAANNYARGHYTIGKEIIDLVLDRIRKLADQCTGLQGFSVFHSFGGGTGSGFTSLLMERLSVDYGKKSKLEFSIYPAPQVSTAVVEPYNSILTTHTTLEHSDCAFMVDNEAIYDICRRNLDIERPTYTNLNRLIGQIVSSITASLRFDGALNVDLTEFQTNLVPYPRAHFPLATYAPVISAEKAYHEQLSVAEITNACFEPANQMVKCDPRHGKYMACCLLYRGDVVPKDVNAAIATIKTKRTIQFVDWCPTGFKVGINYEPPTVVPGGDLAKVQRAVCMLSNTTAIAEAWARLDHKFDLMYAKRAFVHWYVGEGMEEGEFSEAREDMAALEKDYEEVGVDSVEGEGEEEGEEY
T1 sequence (P02554 whole entry, looked up): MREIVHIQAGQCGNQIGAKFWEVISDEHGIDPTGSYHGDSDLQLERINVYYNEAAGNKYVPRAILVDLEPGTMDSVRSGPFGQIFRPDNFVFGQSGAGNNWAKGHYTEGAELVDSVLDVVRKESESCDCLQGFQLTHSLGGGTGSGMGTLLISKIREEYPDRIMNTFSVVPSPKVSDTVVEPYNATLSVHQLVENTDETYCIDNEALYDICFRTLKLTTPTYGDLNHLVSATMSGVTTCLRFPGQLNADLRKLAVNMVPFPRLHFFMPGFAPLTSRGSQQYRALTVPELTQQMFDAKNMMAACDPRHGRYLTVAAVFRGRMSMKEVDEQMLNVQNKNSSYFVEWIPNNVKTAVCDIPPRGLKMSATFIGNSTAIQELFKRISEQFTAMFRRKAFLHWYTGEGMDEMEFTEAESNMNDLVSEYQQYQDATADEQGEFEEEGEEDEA
Outline: (§2)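 Test agent or taxol/vinorelbine was added at 10 μmol/L. Polymerization was started at 37 °C and followed by absorbance at 340 nm every minute up to 60 min.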

Homo sapiens [8] = organism: Homo sapiens; assay: Cell cycle arrest in human MP4 cells assessed as accumulation at G2/M phase at IC50 after 48 to 72 hrs by propidium iodide staining-based flow cytometric method; type: functional; outline: as §1
[9] = Cell cycle arrest in human MP8 cells assessed as mitotic cells at 18 nM after 72 hrs by MPM2 staining-based fluorescence microscopic analysis relative to control; type: functional
[10] = system: Panel NCI-60 (60 carcinoma cell lines); assay: Growth inhibition of human NCI60 cells at 10^-4 to 10^-8 M after 48 hrs by sulforhodamine B assay; type: functional, cell-based
Tubulin (Sus scrofa) [11] = biological target: T1, Tubulin (Sus scrofa); assay: Inhibition of GTP-induced porcine tubulin polymerization at 10 uM measured every minute up to 60 mins relative to control; type: protein assay; outline: as §2
Tubulin (Homo sapiens) [12] = biological target: T2, Tubulin (Homo sapiens) (UniProt P68371+Q9H4B7+P0DPH7+P68366+Q13509+Q71U36+P04350+Q3ZCM7+P07437+P68363+Q9BQE3+Q6PEY2+Q13885+Q9BVA1+Q9BUF5); assay: Inhibition of tubulin polymerization in human STO cells at 2 nM after 24 hrs by Western blot analysis relative to soluble fraction of tubulin; type: cell-based
Tubulin (Homo sapiens) [13] = biological target: T2, Tubulin (Homo sapiens); assay: Inhibition of tubulin polymerization in human MP4 cells at 10 nM after 24 hrs by Western blot analysis relative to soluble fraction of tubulin; type: cell-based
[14] = Cell cycle arrest in human STO cells assessed as mitotic cells at 2 nM after 72 hrs by MPM2 staining-based fluorescence microscopic analysis relative to control; type: functional
[15] = Cell cycle arrest in human MP8 cells assessed as mitotic cells at 13 nM after 72 hrs by MPM2 staining-based fluorescence microscopic analysis relative to control; type: functional
[16] = Toxicity in athymic nude mouse xenografted with human STO cells assessed as mortality at 5 mg/kg, ip administrated every 7 days for 4 weeks starting from day 10 post tumor implantation; type: organism-based; details: in vivo
Outline: (§3)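 Female nude mice, 6−8 weeks old, with 10⁷ exponentially growing STO cells injected subcutaneously into the right flank. Eight mice per group, randomly assigned to vehicle control or treatment. Compound was given ip in 10% DMSO / 90% saline. Tumor diameters were measured weekly by caliper.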

[17] = Growth inhibition of human STO cells after 72 hrs by MTS assay; type: functional
Outline: (§4)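 DMPM lines were kept in DMEM F12 with 10% heat-inactivated FBS at 37 °C, 5% CO₂. 4500 cells/well were plated 24 h, then exposed 72 h to 0.1−100 μM; vehicle was 0.01% DMSO. MTS read at OD 490 nm and expressed as % of DMSO-treated cells. Eight replicates per condition, ≥3 independent repeats. IC50 and IC80 were taken graphically from dose–response curves.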

[18] = Antitumor activity against human STO cells xenografted in athymic nude mouse assessed as tumor growth inhibition at 5 mg/kg, ip administrated every 7 days for 4 weeks starting from day 10 post tumor implantation relative to control; type: functional; details: read-out: TGI
Outline: (§5)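 Female nude mice, 6−8 weeks old, given 10⁷ exponentially growing STO cells s.c. in the right flank; 8 mice/group. Drug in 10% DMSO/90% saline, 5 mg/kg ip q7dx4 from day 10 after inoculum; controls got vehicle. Tumour diameters caliper-measured weekly, TV = d²×D/2, TVI% = 100 − (mean TV treated/mean TV control × 100). Ki67 staining on formalin-fixed paraffin sections of tumours after the last treatment.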

[19] = Induction of apoptosis in human STO cells assessed as increase in caspase-3 catalytic activity by measuring DEVD-pNA hydrolysis at IC80 after 72 hrs by spectrofluorometric method relative to control; type: functional
Outline: (§6)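 STO and MP4 cells were exposed 72 h to drug or to 1% (v/v) DMSO control, then washed, pelleted and lysed. Total protein was mixed with DEVD-pNA for 1 h at 37 °C. Hydrolysis was read fluorometrically, ex 380/em 460 nm, as relative fluorescence units. Mean of three independent experiments.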

Tubulin (Homo sapiens) [20] = biological target: T2, Tubulin (Homo sapiens); assay: Inhibition of tubulin polymerization in human STO cells at IC50 after 24 hrs by Western blot analysis relative to soluble fraction of tubulin; type: cell-based
Homo sapiens [21] = organism: Homo sapiens; assay: Cell cycle arrest in human MP4 cells assessed as decrease in cell levels at S phase at IC50 to IC80 after 48 to 72 hrs by propidium iodide staining-based flow cytometric method; type: functional; outline: as §1
Homo sapiens [22] = organism: Homo sapiens; assay: Cell cycle arrest in human STO cells assessed as accumulation at G2/M phase at IC50 to IC80 by propidium iodide staining-based flow cytometric method; type: functional; details: TDE = time-dependent effect; outline: as §1
Homo sapiens [23] = organism: Homo sapiens; assay: Cell cycle arrest in human MP4 cells assessed as decrease in cell levels at G1 phase at IC50 to IC80 after 48 to 72 hrs by propidium iodide staining-based flow cytometric method; type: functional; outline: as §1
Homo sapiens [24] = organism: Homo sapiens; assay: Cell cycle arrest in human STO cells assessed as decrease in cell levels at G1 phase at IC50 to IC80 after 48 to 72 hrs by propidium iodide staining-based flow cytometric method; type: functional; outline: as §1
Homo sapiens [25] = organism: Homo sapiens; assay: Induction of apoptosis in human STO cells assessed as increase in caspase-3 catalytic activity by measuring DEVD-pNA hydrolysis at IC50 to IC80 by spectrofluorometric method; type: functional, cell-based; details: TDE = time-dependent effect
[26] = Cell cycle arrest in human STO cells assessed as mitotic cells at IC50 after 72 hrs by MPM2 staining-based fluorescence microscopic analysis relative to control; type: functional
Homo sapiens [27] = organism: Homo sapiens; assay: Cell cycle arrest in human STO cells assessed as decrease in cell levels at S phase at IC50 to IC80 after 48 to 72 hrs by propidium iodide staining-based flow cytometric method; type: functional; outline: as §1
Tubulin (Homo sapiens) [28] = biological target: T2, Tubulin (Homo sapiens); assay: Inhibition of tubulin polymerization in human MP4 cells at IC50 after 24 hrs by Western blot analysis relative to soluble fraction of tubulin; type: cell-based
Homo sapiens [29] = organism: Homo sapiens; assay: Cell cycle arrest in human MP4 cells assessed as accumulation at G2/M phase at IC50 to IC80 by propidium iodide staining-based flow cytometric method; type: functional; details: TDE = time-dependent effect; outline: as §1
[30] = Induction of apoptosis in human MP4 cells assessed as increase in caspase-3 catalytic activity by measuring DEVD-pNA hydrolysis at IC80 after 72 hrs by spectrofluorometric method relative to control; type: functional; outline: as §6
WI-38 = assay: Growth inhibition of human WI38 cells after 72 hrs by MTS assay; type: cell-based; details: WI-38, 72 h
[31] = Toxicity in athymic nude mouse xenografted with human STO cells assessed as drug tolerance at 5 mg/kg, ip administrated every 7 days for 4 weeks starting from day 10 post tumor implantation; type: organism-based; details: in vivo; outline: as §3
[32] = Cell cycle arrest in human MP8 cells assessed as mitotic cells at IC50 after 72 hrs by MPM2 staining-based fluorescence microscopic analysis relative to control; type: functional
[33] = Growth inhibition of human MP4 cells after 72 hrs by MTS assay; type: functional; outline: as §4
Homo sapiens [34] = assay: Antitumor activity against human STO cells xenografted in athymic nude mouse assessed as suppression of cell proliferation at 5 mg/kg, ip administrated every 7 days for 4 weeks starting from day 10 post tumor implantation measured post last dose by Ki67 immunohistochemical staining-based assay; type: functional, organism-based; outline: as §5
[35] = Growth inhibition of human MP8 cells after 72 hrs by MTS assay; type: functional; details: MP8, 72 h; outline: as §4
Homo sapiens [36] = organism: Homo sapiens; assay: Induction of apoptosis in human MP4 cells assessed as increase in caspase-3 catalytic activity by measuring DEVD-pNA hydrolysis at IC50 to IC80 by spectrofluorometric method; type: functional, cell-based; details: TDE = time-dependent effect
[37] = Toxicity in athymic nude mouse xenografted with human STO cells assessed as body weight loss at 5 mg/kg, ip administrated every 7 days for 4 weeks starting from day 10 post tumor implantation; type: organism-based; details: in vivo; outline: as §3

## CC(=O)O[C@H]1C(=O)[C@@]2(C)[C@H]([C@H](OC(=O)c3ccccc3)[C@]3(O)C[C@H](OC(=O)[C@H](O)[C@@H](NC(=O)c4ccccc4)c4ccccc4)C(C)=C1C3(C)C)[C@]1(OC(C)=O)CO[C@@H]1C[C@@H]2O [PACLITAXEL]
Homo sapiens [1]
  Activity: Active
Homo sapiens [2]
  Activity: Active
Homo sapiens [3]
  Activity: Active
Homo sapiens [4]
  Activity: Active
[5]
  Activity: 30 - 50%
Homo sapiens [6]
  Activity: Active
Tubulin (Sus scrofa) [7]
  Activity: Active
Homo sapiens [8]
  Activity: Active
[9]
  Activity: 30 - 50%

## COc1ccc(Cn2cc3c(c2-c2ccccc2)CCc2cnoc2-3)cc1N
[10]
  growth inhibition (GI): Active

## COc1ccc(Cn2cc3c(c2-c2ccccc2)CCc2cnoc2-3)cc1
[10]
  growth inhibition (GI): Active

## COc1ccc(Cn2cc3c(c2-c2ccc(OC)cc2)CCc2cnoc2-3)cc1
[10]
  growth inhibition (GI): Active

## COc1ccc(Cn2cc3c(c2-c2cc(OC)c(OC)c(OC)c2)CCc2cnoc2-3)cc1
[10]
  growth inhibition (GI): Active

## CCC1=C[C@@H]2CN(C1)Cc1c([nH]c3ccccc13)[C@@](C(=O)OC)(c1cc3c(cc1OC)N(C)[C@H]1[C@@](O)(C(=O)OC)[C@H](OC(C)=O)[C@]4(CC)C=CCN5CC[C@]31[C@@H]54)C2 [VINORELBINE]
Tubulin (Sus scrofa) [11]
  inhibition: Active
Homo sapiens [1]
  Activity: Active
Tubulin (Homo sapiens) [12]
  inhibition: Active
Homo sapiens [2]
  Activity: Active
Homo sapiens [3]
  Activity: Active
Tubulin (Homo sapiens) [13]
  inhibition: Active
[14]
  Activity: 30 - 50%
Homo sapiens [4]
  Activity: Active
[15]
  Activity: 30 - 50%
Homo sapiens [6]
  Activity: Active
Homo sapiens [8]
  Activity: Active

## COc1ccc(Cn2cc3c(c2-c2cc(OC)c(OC)c(OC)c2)CCc2cnoc2-3)cc1[N+](=O)[O-]
[10]
  growth inhibition (GI): Active

## COc1ccc(Cn2cc3c(c2-c2cc(OC)c(OC)c(OC)c2)CCc2cnoc2-3)cc1N
[16]
  Activity: Non-Toxic
[17]
  IC50: 70 nM
[18]
  inhibition in vivo at 5 mg/kg: 59%
[19]
  fold change (FC): 38.5
Tubulin (Homo sapiens) [20]
  inhibition: Active
Tubulin (Sus scrofa) [11]
  inhibition: Active
Homo sapiens [21]
  Activity: Active
Homo sapiens [22]
  Activity: Tde
Homo sapiens [23]
  Activity: Active
Homo sapiens [24]
  Activity: Active
Homo sapiens [25]
  Activity: Tde
[26]
  Activity: 30 - 50%
Homo sapiens [27]
  Activity: Active
Tubulin (Homo sapiens) [28]
  inhibition: Active
Homo sapiens [29]
  Activity: Tde
[10]
  growth inhibition (GI): Active
[30]
  fold change (FC): 35
WI-38
  IC50: > 100000 nM
[31]
  Activity: Non-Toxic
[32]
  Activity: 30 - 50%
[33]
  IC50: 160 nM
Homo sapiens [34]
  Activity: Active
[35]
  IC50: 130 nM
Homo sapiens [36]
  Activity: Tde
[37]
  Activity: Non-Toxic

## COc1ccc(Cn2cc3c(c2-c2ccc(O)cc2)CCc2cnoc2-3)cc1
[10]
  growth inhibition (GI): Active
